≈ marks a conversion by molar mass, not a printed value.
What was measured:
[1] = system: P. acnes-induced skin inflammation; assay: P. acnes infection; type: in vivo, BALB/c-nu mice
How it was run: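 Six-week-old male BALB/c-nu mice were acclimatized 3 d. They received P. acnes (1.5 × 10^8 CFU/ml) daily by intradermal injection into dorsal skin at 0.05 ml/10 g; the blank group was not injected. Test compound in 1 mg/ml Carbopol 940 hydrogel was applied topically to the inflamed area at 0.05 g/10 g; controls were left untreated. Swelling length and width were measured by caliper, with volume V = a×b²/2.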

P. acnes [2] = assay: In vivo antibacterial efficiency; set-up: species or system BALB/c-nu mice; conditions: after 7 d of treatment, vs control, n = 3
How it was run: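 Six-week-old male BALB/c-nu mice were acclimatized for 3 d. They received daily intradermal dorsal injections of P. acnes at 1.5 x 10^8 CFU/ml, 0.05 ml/10 g. Test compound in 1 mg/ml Carbopol 940 hydrogel was applied topically at 0.05 g/10 g; controls were untreated. At the end, 8 mm punch biopsies were homogenized in 2 ml PBS and diluted 10 times. A 0.1 ml aliquot was plated on RCM and grown anaerobically at 37 °C for 48 h. Colonies were counted and expressed as treated vs control (%).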

TNF-α = assay: Anti-inflammatory activity, ELISA, LPS-treated HaCaT cells; type: cell-based; conditions: 5 µmol/l for 12 h, then 1 µg/ml LPS 24 h, vs LPS, n = 3
How it was run: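 HaCaT cells were grown in DMEM with 10% FBS and 1% penicillin at 37 °C and 5% CO2. They were seeded in 6-well plates and precultured to 80% confluence. Test compound was given for 12 h, then 1 µg/ml LPS for 24 h. Medium-only (36 h) and LPS-only groups served as controls. TNF-α in the supernatant was measured by ELISA; n = 3.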

[3] = Oil-water distribution coefficient; type: physicochemical; conditions: n-octanol/water, logP Average, 25 °C, n = 3
Sau. = assay: Minimum inhibition concentration; type: cell-based, Staphylococcus aureus; conditions: Sau. (GDMCC 1.1220), 1.5 × 10^6 CFU/ml, 48 h
How it was run: (§1)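 The parent compound was dissolved in DMSO/saline (1:9) and NPs were diluted in water. Samples were serially diluted (1:1 to 1:256, v/v) in LB or RCM broth and incubated 48 h with bacteria. Growth was scored visually. P. acnes (GDMCC 1.243) was grown on RCM at 37 °C anaerobically; S. aureus (GDMCC 1.1220) and S. epidermidis (GDMCC 1.143) were grown on NA at 37 °C.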

P. acnes [4] = assay: Minimum inhibition concentration; type: cell-based, Propionibacterium acnes; conditions: P. acnes (GDMCC 1.243), anaerobic, 1.5 × 10^6 CFU/ml, 48 h
How it was run: as §1

NF-κB (p65) = assay: Immunohistochemical observation of skin; type: in vivo, BALB/c-nu mice; conditions: after 7 d topical hydrogel, vs control group, n = 3
How it was run: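 P. acnes-infected nude mice were treated topically with 1 mg/ml hydrogel. Skin was collected at the end of treatment and paraffin sections were immunostained with mouse anti-NF-κB p65 antibody (1:400). Staining was quantified as average optical density (AOD) per group by image analysis.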

Sep. = assay: Minimum inhibition concentration; type: cell-based, Staphylococcus epidermidis; conditions: Sep. (GDMCC 1.143), 1.5 × 10^6 CFU/ml, 48 h
How it was run: as §1

[5] = Visualization of skin penetration by CLSM; type: in vitro ADME, BALB/c-nu nude mice; conditions: 6 h treatment
How it was run: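 Dorsal skin was excised from six-week-old male BALB/c-nu nude mice and cleared of subcutaneous tissue. It was exposed to C6-loaded nanoparticles of the test compound, since the compound itself fluoresces weakly. Skin was processed as in the HPLC retention study, then imaged by confocal microscopy. Mean skin fluorescence intensity was calculated per group.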

IL-8 mRNA = assay: RT-PCR of inflammatory factors, LPS-treated HaCaT cells; type: cell-based; conditions: 5 µmol/l for 12 h, then 1 µg/ml LPS 24 h, n = 3

Row | SMILES | Body weight and skin tolerance ([1]; 7-d treatment period, topical 1 mg/ml hydrogel) | Reduction in swelling volume ([1]; Day 7 of treatment, topical 1 mg/ml hydrogel (Carbopol 940), 0.05 g/10 g, n = 6) [%] | Histomorphological observation (HE staining) of skin ([1]; after 7 d topical 1 mg/ml hydrogel) | Quantity of P. acnes in the skin (P. acnes [2]) | TNF-α expression level in supernatant (TNF-α) | logP at 24 h [3] | MIC (Sau.) [µM] | MIC (P. acnes [4]) [µM] | NF-κB p65 expression in skin (AOD) (NF-κB (p65)) | MIC (Sep.) [µM] | Penetration of C6 into the skin (CLSM) [5] | IL-8 mRNA expression (IL-8 mRNA)
1 | C[C@H]1COC2=C1C(=O)C(=O)c1c2ccc2c1CCCC2(C)C [CTS, Cryptotanshinone] | no significant weight loss or skin dryness and erythema | 64.9 | reduction in skin thickness, accompanied by a decrease in keratinization | significantly reduced the quantity of P. acnes in the skin | although reduced, did not reach statistical significance | 4.49 | 125 (≈ 37 µg/mL) | 250 (≈ 74.1 µg/mL) | slight reduction in NF-κB p65 expression | 125 (≈ 37 µg/mL) |  | 
2 | CCN(CC)c1ccc2cc(-c3nc4ccccc4s3)c(=O)oc2c1 [C6, coumarin-6] |  |  |  |  |  |  |  |  |  |  | solely observable in the skin's stratum corneum | 
3 | CC(C)(C)c1ccc(S(=O)(=O)/C=C/C#N)cc1 [BAY11-7085] |  |  |  |  | substantially suppressed TNF-α expression |  |  |  |  |  |  | restored to normal baseline levels
